Columns and labels:
Rattus norvegicus [1] = experiment: Iron-clearing efficiency in non-iron-overloaded Sprague-Dawley rat at 300 umol/kg, po; assay type: functional
Procedure, shortened: (§1)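 Bile-duct-cannulated, non-iron-overloaded male Sprague-Dawley rats (400–450 g), single 300 μmol/kg dose po or sc, given in water or as the monosodium salt depending on compound. Bile collected at 3-h intervals for 24 h; urine at 24 h. Efficiency = (treated minus control iron excretion) / theoretical output, as percent; mean ± SEM.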

[2] = Distribution in Sprague-Dawley rat plasma at 300 umol/kg, sc after 2 hrs; assay type: ADME, organism-based
Procedure, shortened: (§2)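 Male Sprague-Dawley rats (250–350 g), single sc 300 μmol/kg dose; euthanized by CO2 at 2, 4, 6, 8 h (n = 3 per time point). Citrated cardiac-puncture plasma; tissues homogenized in water 1:2 (w/v), proteins precipitated with methanol at −20 °C, filtered. Reversed-phase HPLC with UV at 310 nm; levels from calibration curves, as nmol/g wet weight; detection limit about 5 nmol/g.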

[3] = Distribution in Sprague-Dawley rat plasma at 300 umol/kg, sc after 8 hrs; assay type: ADME, organism-based; procedure, shortened: as §2
Rattus norvegicus [4] = experiment: Distribution in Sprague-Dawley rat pancreas at 300 umol/kg, sc after 2 hrs; assay type: ADME, organism-based; conditions: in vivo; procedure, shortened: as §2
Rattus norvegicus [5] = experiment: Nephrotoxicity in rat at 300 umol/kg; conditions: in vivo
[6] = Apparent partition coefficient of the compound at pH7.4; assay type: physicochemical; conditions: octanol/water, pH 7.4; read-out: LogD7.4
Procedure, shortened: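 Apparent partition coefficient by shake-flask direct method between octanol and TRIS buffer, pH 7.4; reported as log of the fraction in the octanol layer (log P_app).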

Rattus norvegicus [7] = experiment: Iron-clearing efficiency in non-iron-overloaded Sprague-Dawley rat at 300 umol/kg, sc; assay type: functional; procedure, shortened: as §1
Sapajus apella [8] = experiment: Iron-clearing efficiency in iron-loaded Cebus apella at 150 umol/kg, sc; assay type: functional
Procedure, shortened: (§3)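 Cebus apella monkeys (3.5–4 kg), iron overloaded with iv iron dextran (about 500 mg Fe/kg), used at least 60 d later; single 150 μmol/kg dose. Feces and urine collected every 24 h from 4 d before to 5 d after dosing; iron by flame atomic absorption. Efficiency = (2-day post-drug iron minus mean 4-day baseline) / theoretical output, as percent; mean ± SEM.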

Sapajus apella [9] = experiment: Iron-clearing efficiency in iron-loaded Cebus apella at 150 umol/kg, po; assay type: functional; procedure, shortened: as §3
Plasma = experiment: Distribution in Sprague-Dawley rat plasma at 300 umol/kg, sc; assay type: ADME; conditions: read-out: Cp; procedure, shortened: as §2
Rattus norvegicus [10] = experiment: Distribution in Sprague-Dawley rat liver at 300 umol/kg, sc after 2 hrs; assay type: ADME, organism-based; conditions: in vivo; procedure, shortened: as §2
Rattus norvegicus [11] = experiment: Distribution in Sprague-Dawley rat liver at 300 umol/kg, sc after 8 hrs; assay type: ADME, organism-based; conditions: in vivo; procedure, shortened: as §2
Rattus norvegicus [12] = experiment: Distribution in Sprague-Dawley rat heart at 300 umol/kg, sc after 2 hrs; assay type: ADME, organism-based; conditions: in vivo; procedure, shortened: as §2
Rattus norvegicus [13] = experiment: Distribution in Sprague-Dawley rat kidney at 300 umol/kg, sc after 2 hrs; assay type: ADME, organism-based; conditions: in vivo; procedure, shortened: as §2
Rattus norvegicus [14] = experiment: Distribution in Sprague-Dawley rat kidney at 300 umol/kg, sc after 8 hrs; assay type: ADME, organism-based; conditions: in vivo; procedure, shortened: as §2
Rattus norvegicus [15] = experiment: Distribution in Sprague-Dawley rat pancreas at 300 umol/kg, sc after 8 hrs; assay type: ADME, organism-based; conditions: in vivo; procedure, shortened: as §2
Rattus norvegicus [16] = experiment: Distribution in Sprague-Dawley rat heart at 300 umol/kg, sc after 4 hrs; assay type: ADME, organism-based; conditions: in vivo; procedure, shortened: as §2
Rattus norvegicus [17] = experiment: Distribution in Sprague-Dawley rat heart at 300 umol/kg, sc after 8 hrs; assay type: ADME, organism-based; conditions: in vivo; procedure, shortened: as §2

Structure (SMILES) | Activity (Rattus norvegicus [1]) | Drug uptake (Rattus norvegicus [4]) | logD [6] | Activity (Rattus norvegicus [7]) | Activity (Sapajus apella [8]) | Activity (Sapajus apella [9]) | also measured
COc1ccc(C2=N[C@@](C)(C(=O)O)CS2)c(O)c1 | 6.6% | 38 nmol/g |  |  |  |  | concentration at 2 h [2]: 470 µM; concentration at 8 h [3]: 75 µM; Activity (Rattus norvegicus [5]): Active
CC1(C)SC(c2ccc(O)cc2O)=N[C@H]1C(=O)O |  |  | -0.91 |  |  |  | 
O=C(O)[C@H]1CSC(c2ccccc2O)=N1 |  |  | -0.93 |  |  |  | 
CCOC(=O)[C@@]1(C)CSC(c2ccc(OCCOCCOCCOC)cc2O)=N1 |  |  |  | 11.4% | 17.9% |  | 
C[C@]1(C(=O)O)CSC(c2ccc(O)cc2O)=N1 [DEFERITRIN] | 1.1% | 6 nmol/g |  | 1.1% | 15.9% | 16.8% | concentration (Plasma): < 10 µM; Drug uptake (Rattus norvegicus [10]): 48 nmol/g; Drug uptake (Rattus norvegicus [11]): 12 nmol/g; Drug uptake (Rattus norvegicus [12]): 5 nmol/g; Drug uptake (Rattus norvegicus [13]): 100 nmol/g; Drug uptake (Rattus norvegicus [14]): 9 nmol/g
COCCOCCOCCOc1ccc(C2=N[C@@](C)(C(=O)OC(C)C)CS2)c(O)c1 | 13.9% |  |  | 22.1% |  | 19.5% | 
CC1(C)SC(c2ccccc2O)=N[C@H]1C(=O)O |  |  | -0.34 |  |  |  | 
COCCOCCOCCOc1ccc(C2=N[C@@](C)(C(=O)O)CS2)c(O)c1 | 5.5% | 30 nmol/g | -1.1 | 8.7% | 30.4% | 25.4% | concentration (Plasma): < 10 µM; Drug uptake (Rattus norvegicus [15]): 3 nmol/g; Drug uptake (Rattus norvegicus [12]): 9 nmol/g; Drug uptake (Rattus norvegicus [16]): 5 nmol/g; Drug uptake (Rattus norvegicus [17]): 2 nmol/g; Drug uptake (Rattus norvegicus [13]): 41 nmol/g; Drug uptake (Rattus norvegicus [14]): < 10 nmol/g
C[C@]1(C(=O)O)CSC(c2ccccc2O)=N1 |  |  | -0.34 |  |  |  | 
